Results as given in ChEMBL document CHEMBL1152819, “Evaluation of hexadecyloxypropyl-9-R-[2-(Phosphonomethoxy)propyl]- adenine, CMX157, as a potential treatment for human immunodeficiency virus type 1 and hepatitis B virus infections” (Antimicrob Agents Chemother, 2007).
One block for each molecule: values may come before it.

Assays:
[1] = test system: Human immunodeficiency virus 1; assay: Antiviral activity against HIV1 in human MT2 cells; assay type: functional, organism-based
Outline: (§1)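 MT-2 cells in RPMI 1640 with 10% FBS and 10 mM HEPES, infected with HIV-1 LAI at MOI 0.001 TCID50/cell. Incubated with threefold serial dilutions, three wells per dilution. EC50 taken as the concentration inhibiting p24 antigen production by 50%.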

Rattus norvegicus [2] = assay: Toxicity in Sprague-Dawley rat assessed as hematological changes at 10 to 100 mg/kg, po administered daily for 7 days; assay type: organism-based; set-up: dose 10-100 mg/kg, route oral; settings: in vivo, 168 h
Outline: (§2)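 Sprague-Dawley rats (3/sex/group), 8–12 weeks old, given vehicle or 10, 30 or 100 mg/kg/day orally once daily for 7 days. Serum biochemistry, hematology and urinalysis done at day 7. At necropsy, control and high-dose rats examined grossly, organs weighed, and all tissues processed for histopathology.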

Rattus norvegicus [3] = assay: Toxicity in Sprague-Dawley rat assessed as change in coagulation parameters at 10 to 100 mg/kg, po administered daily for 7 days; assay type: organism-based; set-up: dose 10-100 mg/kg, route oral; settings: in vivo, 168 h
Rattus norvegicus [4] = assay: Toxicity in Sprague-Dawley rat assessed as change in body weight at 10 to 100 mg/kg, po administered daily for 7 days; assay type: organism-based; set-up: dose 10-100 mg/kg, route oral; settings: in vivo, 168 h
Outline: (§3)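 Sprague-Dawley rats (3/sex/group), 8–12 weeks old, given vehicle or 10, 30 or 100 mg/kg/day orally once daily for 7 days. Mortality, morbidity, clinical observations, body weight and food consumption recorded daily.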

Rattus norvegicus [5] = assay: Toxicity in Sprague-Dawley rat assessed as change in organ weight at 10 to 100 mg/kg, po administered daily for 7 days; assay type: organism-based; set-up: dose 10-100 mg/kg, route oral; settings: in vivo, 168 h; outline: as §2
Rattus norvegicus [6] = assay: Toxicity in Sprague-Dawley rat assessed as change in erythrocyte morphology at 10 to 100 mg/kg, po administered daily for 7 days; assay type: organism-based; set-up: dose 10-100 mg/kg, route oral; settings: in vivo, 168 h
[7] = test system: Human immunodeficiency virus 1; assay: Antiviral activity against HIV1 LAI in human MT2 cells assessed as inhibition of p24 antigen production by ELISA; assay type: functional, organism-based; settings: Human immunodeficiency virus 1, LAI; outline: as §1
[8] = AUC (0 to 24 hrs) in Sprague-Dawley rat at 30 mg/kg, po administered daily for 7 days measured on day 7; assay type: ADME, organism-based; set-up: time < 24 hr, dose 30 mg/kg, route oral; settings: plasma
Outline: (§4)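 Oral once daily for 7 days, vehicle or 10, 30 or 100 mg/kg/day, Sprague-Dawley rats 8-12 weeks old, not fasted. Plasma sampled 0.5, 1, 2, 4, 12, 24 h after dosing on days 1 and 7 (1 rat/sex/time point). CMX157 and tenofovir measured by HPLC-MS/MS, LOQ 1 ng/ml (values below set to zero). Noncompartmental analysis; Cmax/Tmax by direct observation, AUC by linear-log trapezoidal rule.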

[9] = Elimination half life in Sprague-Dawley rat at 100 mg/kg, po administered daily for 7 days measured on day 1; assay type: ADME, organism-based; set-up: dose 100 mg/kg, route oral; settings: in vivo, read-out: beta t1/2 (converted); outline: as §4
[10] = Cytotoxicity against human MT2 cells; assay type: cell-based
Outline: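 MT-2 cells in RPMI 1640 with 10% FBS and 10 mM HEPES, exposed to threefold serial drug dilutions. CC50 calculated from cell counts and viability.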

[11] = Cytotoxicity against human PBMC by XTT assay; assay type: cell-based
Outline: (§5)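 Fresh human PBMCs, seronegative for HIV and HBV, infected with HIV-1 clade B HT/92/599. Antiviral read-out by reverse transcriptase reduction; cytotoxicity by XTT staining. EC50, CC50 and CC50/EC50 taken from data plots, given as mean ± standard deviation of triplicate determinations.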

[12] = Elimination half life in Sprague-Dawley rat at 100 mg/kg, po administered daily for 7 days measured on day 7; assay type: ADME, organism-based; set-up: dose 100 mg/kg, route oral; settings: in vivo, read-out: beta t1/2 (converted); outline: as §4
[13] = AUC (0 to 24 hrs) in Sprague-Dawley rat at 100 mg/kg, po administered daily for 7 days measured on day 1; assay type: ADME, organism-based; set-up: time < 24 hr, dose 100 mg/kg, route oral; settings: plasma
Outline: (§6)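 Sprague-Dawley rats, 8–12 weeks old, dosed orally once daily for 7 days and not fasted. Blood taken at 0.5, 1, 2, 4, 12 and 24 h after dosing on days 1 and 7, one rat/sex/time point. Plasma deproteinized, analyte separated by mixed-mode HPLC and quantified by MS/MS, LOQ 1 ng/ml, values below LOQ set to zero. Noncompartmental analysis: Tmax read from plotted data, AUC by linear-log trapezoidal rule.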

Rattus norvegicus [14] = assay: Toxicity in Sprague-Dawley rat assessed as change in gross necroscopy at 10 to 100 mg/kg, po administered daily for 7 days; assay type: organism-based; set-up: dose 10-100 mg/kg, route oral; settings: in vivo, 168 h; outline: as §2
[15] = Selectivity index, ratio of CC50 for human MT2 cells to EC50 for HIV1 LAI; assay type: toxicity, cell-based; settings: read-out: Ratio CC50/EC50
[16] = Tmax in Sprague-Dawley rat at 10 mg/kg, po administered daily for 7 days measured on day 7; assay type: ADME, organism-based; set-up: dose 10 mg/kg, route oral; settings: in vivo; outline: as §6
Hepatitis B virus [17] = assay: Antiviral activity against HBV in human HepG2(2.2.15) cells assessed as viral DNA levels treated for 9 days measured after 24 hrs; assay type: functional, organism-based
Outline: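 Confluent 2.2.15 cells in RPMI 1640 with 2% FBS, given nine consecutive daily doses with daily medium change (six cultures per concentration on two replicate plates). HBV DNA quantified by blot hybridization 24 h after the last treatment.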

[18] = test system: Human immunodeficiency virus 1; assay: Antiviral activity against HIV1 clade B HT/92/599 isolate in human PBMC assessed as reduction in reverse transcriptase; assay type: functional, organism-based; settings: Human immunodeficiency virus 1, clade B; outline: as §5
[19] = AUC (0 to 24 hrs) in Sprague-Dawley rat at 10 mg/kg, po administered daily for 7 days measured on day 1; assay type: ADME, organism-based; set-up: time < 24 hr, dose 10 mg/kg, route oral; settings: plasma; outline: as §6
[20] = Tmax in Sprague-Dawley rat at 100 mg/kg, po administered daily for 7 days measured on day 7; assay type: ADME, organism-based; set-up: dose 100 mg/kg, route oral; settings: in vivo; outline: as §6
[21] = Selectivity index, ratio of CC50 for human HepG2(2.2.15) cells to EC50 for HBV
[22] = AUC (0 to 24 hrs) in Sprague-Dawley rat at 100 mg/kg, po administered daily for 7 days measured on day 7; assay type: ADME, organism-based; set-up: time < 24 hr, dose 100 mg/kg, route oral; settings: plasma; outline: as §4
Rattus norvegicus [23] = assay: Toxicity in Sprague-Dawley rat assessed as change in food consumption at 10 to 100 mg/kg, po administered daily for 7 days; assay type: organism-based; set-up: dose 10-100 mg/kg, route oral; settings: in vivo, 168 h; outline: as §3
HepG2 = assay: Cytotoxicity against human HepG2 cells by MTS assay; assay type: cell-based; settings: Homo sapiens, HepG2
Outline: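 Exponentially growing HepG2 cells (parent hepatoma line); cytostatic effect measured by MTS method.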

[24] = AUC (0 to 24 hrs) in Sprague-Dawley rat at 30 mg/kg, po administered daily for 7 days measured on day 1; assay type: ADME, organism-based; set-up: time < 24 hr, dose 30 mg/kg, route oral; settings: plasma; outline: as §6
Hepatitis B virus [25] = assay: Antiviral activity against HBV in human HepAD38 cells assessed as intracellular viral DNA levels treated for 3 days measured on day 6 […] by RT-PCR; assay type: functional, organism-based
Outline: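 HepAD38 cells seeded at 5 x 10^5/well, grown 2-3 days with 0.3 µg/ml tetracycline, then induced by PBS wash and tetracycline/G418-free medium with or without compound at 37°C, 5% CO2. Medium changed after 3 days. Intracellular HBV DNA measured on day 6 postinduction by TaqMan real-time PCR against a plasmid standard curve, given as % of mock.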

[26] = Tmax in Sprague-Dawley rat at 100 mg/kg, po administered daily for 7 days measured on day 1; assay type: ADME, organism-based; set-up: dose 100 mg/kg, route oral; settings: in vivo; outline: as §6
Rattus norvegicus [27] = assay: Toxicity in Sprague-Dawley rat assessed as microscopic lesions at 10 to 100 mg/kg, po administered daily for 7 days; assay type: organism-based; set-up: dose 10-100 mg/kg, route oral; settings: in vivo, 168 h; outline: as §2
[28] = Tmax in Sprague-Dawley rat at 10 mg/kg, po administered daily for 7 days measured on day 1; assay type: ADME, organism-based; set-up: dose 10 mg/kg, route oral; settings: in vivo; outline: as §6
[29] = Selectivity index, ratio of CC50 for human PBMC to EC50 for HIV1 clade B HT/92/599 isolate; outline: as §5
[30] = Cytotoxicity against human HepG2(2.2.15) cells after 24 hrs by neutral red uptake assay; assay type: cell-based; settings: Homo sapiens, HepG2 2.2.15, 24 h
Outline: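 Confluent 2.2.15 cells given nine daily treatments. Neutral red uptake read by absorbance of internalized dye 24 h after the last treatment, three cultures per concentration.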

[31] = Tmax in Sprague-Dawley rat at 30 mg/kg, po administered daily for 7 days measured on day 7; assay type: ADME, organism-based; set-up: dose 30 mg/kg, route oral; settings: in vivo; outline: as §6
Rattus norvegicus [32] = assay: Toxicity in Sprague-Dawley rat assessed as change in urinalysis parameters at 10 to 100 mg/kg, po administered daily for 7 days; assay type: organism-based; set-up: dose 10-100 mg/kg, route oral; settings: in vivo, 168 h; outline: as §2
Rattus norvegicus [33] = assay: Toxicity in Sprague-Dawley rat assessed as ophthalmological changes at 10 to 100 mg/kg, po administered daily for 7 days; assay type: organism-based; set-up: dose 10-100 mg/kg, route oral; settings: in vivo, 168 h
[34] = AUC (0 to 24 hrs) in Sprague-Dawley rat at 10 mg/kg, po administered daily for 7 days measured on day 7; assay type: ADME, organism-based; set-up: time < 24 hr, dose 10 mg/kg, route oral; settings: plasma; outline: as §4
Rattus norvegicus [35] = assay: Toxicity in Sprague-Dawley rat assessed as change in clinical chemistry parameters at 10 to 100 mg/kg, po administered daily for 7 days; assay type: organism-based; set-up: dose 10-100 mg/kg, route oral; settings: in vivo, 168 h; outline: as §2
Rattus norvegicus [36] = assay: Toxicity in Sprague-Dawley rat assessed as mortality at 10 to 100 mg/kg, po administered daily for 7 days; assay type: organism-based; set-up: dose 10-100 mg/kg, route oral; settings: in vivo, 168 h; outline: as §3
[37] = Tmax in Sprague-Dawley rat at 30 mg/kg, po administered daily for 7 days measured on day 1; assay type: ADME, organism-based; set-up: dose 30 mg/kg, route oral; settings: in vivo; outline: as §6
[38] = Selectivity index, ratio of CC50 for human HepG2 cells to EC50 for HBV

EC50 [1]: 0.02 nM
Structure (SMILES): CCCCCCCCCCCCCCCCOCCCOP(=O)(O)COCCn1cnc2c(NC3CC3)nc(N)nc21

Structure (SMILES): CCCCCCCCCCCCCCCCOCCCOP(=O)(O)CO[C@H](C)Cn1cnc2c(N)ncnc21 [TENOFOVIR EXALIDEX]
Activity (Rattus norvegicus [2]): Non-toxic | Activity (Rattus norvegicus [3]): Non-toxic | Activity (Rattus norvegicus [4]): Non-toxic | Activity (Rattus norvegicus [5]): Non-toxic | Activity (Rattus norvegicus [6]): Non-toxic | EC50 [7]: < 0.01 nM | AUC at 24 h [8]: 1540 ng·h/mL | half-life [9]: 2.5 h | CC50 [10]: 54000 nM | CC50 [11]: 144000 nM | half-life [12]: 1.6 h | AUC(0-t) at 24 h [13]: 5410 ng·h/mL | Activity (Rattus norvegicus [14]): Non-toxic | selectivity ratio [15]: > 5.4e+06 | Tmax [16]: 0.5 h | EC50 (Hepatitis B virus [17]): 1600 nM | EC50 [18]: 12 nM | AUC(0-t) at 24 h [19]: 442 ng·h/mL | Tmax [20]: 2 h | Ratio CC50/EC50 [21]: >187.5 | AUC at 24 h [22]: 8410 ng·h/mL | Activity (Rattus norvegicus [23]): Non-toxic | EC50 (HepG2): > 18800 nM | AUC(0-t) at 24 h [24]: 1830 ng·h/mL | EC50 (Hepatitis B virus [25]): 490 nM | Tmax [26]: 2 h | Activity (Rattus norvegicus [27]): Non-toxic | Tmax [28]: 0.5 h | Ratio CC50/EC50 [29]: 12000 | EC50 [30]: > 300000 nM | Tmax [31]: 1 h | Activity (Rattus norvegicus [32]): Non-toxic | Activity (Rattus norvegicus [33]): Non-toxic | AUC at 24 h [34]: 435 ng·h/mL | Activity (Rattus norvegicus [35]): Non-toxic | Activity (Rattus norvegicus [36]): Non-toxic | Tmax [37]: 2 h | Ratio CC50/EC50 [38]: 38.4

EC50 [1]: 0.02 nM
Structure (SMILES): CCCCCCCCCCCCCCCCOCCCOP(=O)(O)COCCn1cnc2c(N)nc(N)nc21
